Reference: ChEMBL document CHEMBL1122688, “Antimycotic azoles. 7. Synthesis and antifungal properties of a series of novel triazol-3-ones” (1984)

What was measured:
[1] = system: Phialophora verrucosa; assay: In vitro antifungal activity against Phialophora verrucosa; format: functional
Method in brief: (§1)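 Fungal growth-inhibition screen (Godefroi method) against dermatophytes, yeasts, moulds and other fungi. The value is the lowest concentration (µg/mL) giving total inhibition of growth, tested up to 100 µg/mL.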

[2] = system: Aspergillus fumigatus; assay: In vitro antifungal activity against Aspergillus fumigatus; format: functional; method in brief: as §1
[3] = In vitro antifungal activity against Mucor sp; format: functional; method in brief: as §1
[4] = system: Microsporum canis; assay: In vitro antifungal activity against Microsporum canis; format: functional; method in brief: as §1
[5] = In vivo activity against vaginal candidoses in rats, measured as the ratio of animals cured/animals infected (C/I) at dose 10 mg/kg; C/I = 1/2; format: functional
[6] = system: Cryptococcus neoformans; assay: In vitro antifungal activity against Cryptococcus neoformans; format: functional; method in brief: as §1
[7] = system: Sporothrix schenckii; assay: In vitro antifungal activity against Sporothrix schenck ii; format: functional; method in brief: as §1
[8] = In vivo activity against microsporosis guinea pig, measured as the ratio of animals cured/animals infected (C/I) at dose 20 mg/kg; C/I = 0/2; format: functional
[9] = system: Saprolegnia; assay: In vitro antifungal activity against Saprolegnia sp; format: functional; method in brief: as §1
[10] = system: Candida albicans; assay: In vitro antifungal activity against Candida albicans; format: functional; method in brief: as §1
[11] = In vivo activity against vaginal candidoses in rats, measured as the ratio of animals cured/animals infected (C/I) at dose 2.5 mg/kg; C/I = 1/2; format: functional
[12] = system: Trichophyton rubrum; assay: In vitro antifungal activity against Trichophyton rubrum; format: functional; method in brief: as §1
[13] = system: Trichophyton benhamiae; assay: In vitro antifungal activity against Trichophyton mentagrophytes; format: functional, Arthroderma benhamiae; method in brief: as §1
[14] = system: Candida tropicalis; assay: In vitro antifungal activity against Candida tropicalis; format: functional; method in brief: as §1
[15] = In vivo activity against vaginal candidoses in rats, measured as the ratio of animals cured/animals infected (C/I) at dose 10 mg/kg; 173/181; format: functional
[16] = In vivo activity against vaginal candidoses in rats, measured as the ratio of animals cured/animals infected (C/I) at dose 2.5 mg/kg; 2/8; format: functional
[17] = In vivo activity against microsporosis guinea pig, measured as the ratio of animals cured/animals infected (C/I) at dose 2.5 mg/kg;0/14; format: functional
[18] = In vivo activity against microsporosis guinea pig, measured as the ratio of animals cured/animals infected (C/I) at dose 10 mg/kg; 4/34; format: functional
[19] = In vivo activity against microsporosis guinea pig, measured as the ratio of animals cured/animals infected (C/I) at dose 20 mg/kg; 30/30; format: functional
[20] = In vivo activity against vaginal candidoses in rats, measured as the ratio of animals cured/animals infected (C/I) at dose 1.25 mg/kg; 0/12; format: functional
[21] = In vivo activity against microsporosis guinea pig, measured as the ratio of animals cured/animals infected (C/I) at dose 1.25 mg/kg; C/I = 12/15; format: functional
[22] = In vivo activity against microsporosis guinea pig, measured as the ratio of animals cured/animals infected (C/I) at dose 10 mg/kg; C/I = 6/6; format: functional
[23] = In vivo activity against vaginal candidoses in rats, measured as the ratio of animals cured/animals infected (C/I) at dose 10 mg/kg; C/I = 12/12; format: functional
[24] = In vivo activity against vaginal candidoses in rats, measured as the ratio of animals cured/animals infected (C/I) at dose 2.5 mg/kg; C/I = 29/34; format: functional
[25] = In vivo activity against microsporosis guinea pig, measured as the ratio of animals cured/animals infected (C/I) at dose 2.5 mg/kg; C/I = 11/12; format: functional
[26] = system: Rattus norvegicus; assay: In vivo activity against vaginal candidoses in rats, measured as the ratio of animals cured/animals infected (C/I) at dose 1.25 mg/kg; C/I = 13/33; format: functional
[27] = In vivo activity against vaginal candidoses in rats, measured as the ratio of animals cured/animals infected (C/I) at dose 0.63 mg/kg; C/I = 7/40; format: functional
[28] = In vivo activity against vaginal candidoses in rats, measured as the ratio of animals cured/animals infected (C/I) at dose 0.63 mg/kg; C/I = 1/6; format: functional
[29] = In vivo activity against vaginal candidoses in rats, measured as the ratio of animals cured/animals infected (C/I) at dose 1.25 mg/kg; C/I = 1/4; format: functional
[30] = In vivo activity against microsporosis guinea pig, measured as the ratio of animals cured/animals infected (C/I) at dose 10 mg/kg; C/I = 0/4; format: functional
[31] = In vivo activity against vaginal candidoses in rats, measured as the ratio of animals cured/animals infected (C/I) at dose 2.5 mg/kg; C/I = 9/10; format: functional
[32] = In vivo activity against microsporosis guinea pig, measured as the ratio of animals cured/animals infected (C/I) at dose 10 mg/kg; C/I = 2/2; format: functional
[33] = In vivo activity against vaginal candidoses in rats, measured as the ratio of animals cured/animals infected (C/I) at dose 2.5 mg/kg; C/I = 2/4; format: functional
[34] = In vivo activity against microsporosis guinea pig, measured as the ratio of animals cured/animals infected (C/I) at dose 2.5 mg/kg; C/I = 0/2; format: functional

Compound	Inhibition [1] [µg/mL]	Inhibition [2] [µg/mL]	Inhibition [3] [µg/mL]	Inhibition [4] [µg/mL]	Inhibition [6] [µg/mL]	Inhibition [7] [µg/mL]	Inhibition [9] [µg/mL]	Inhibition [10] [µg/mL]	Inhibition [12] [µg/mL]	Inhibition [13] [µg/mL]	Inhibition [14] [µg/mL]	other results
Cc1nn(C)c(=O)n1-c1ccc(N2CCN(c3ccc(OC[C@@H]4COC(Cn5cncn5)(c5ccc(Cl)cc5Cl)O4)cc3)CC2)cc1 (some centres not stated)	>100	>100	>100	>100	>100	>100	>100	>100	>100	>100	>100	C/I ratio [5]: 1; C/I ratio [8]: 0; C/I ratio [11]: 1
CC(=O)N1CCN(c2ccc(OCC3COC(Cn4ccnc4)(c4ccc(Cl)cc4Cl)O3)cc2)CC1 (configuration not stated) [KETOCONAZOLE]												C/I ratio [15]: 0.956; C/I ratio [16]: 0.25; C/I ratio [17]: 0; C/I ratio [18]: 0.118; C/I ratio [19]: 1; C/I ratio [20]: 0
CCC(C)n1ncn(-c2ccc(N3CCN(c4ccc(OC[C@@H]5COC(Cn6cncn6)(c6ccc(Cl)cc6Cl)O5)cc4)CC3)cc2)c1=O (some centres not stated)	>100	>100	>100	>100	100	>100	>100	>100	10	10	100	C/I ratio [21]: 0.8; C/I ratio [22]: 1; C/I ratio [23]: 1; C/I ratio [24]: 0.853; C/I ratio [25]: 11; C/I ratio [26]: 0.394; C/I ratio [27]: 0.175
CCn1nc(C)n(-c2ccc(N3CCN(c4ccc(OC[C@@H]5COC(Cn6cncn6)(c6ccc(Cl)cc6Cl)O5)cc4)CC3)cc2)c1=O (some centres not stated)	>100	>100	>100	>100	>100	>100	>100	>100	>100	>100	>100	C/I ratio [28]: 1; C/I ratio [29]: 1; C/I ratio [30]: 0; C/I ratio [31]: 9
Cc1nn(CC(C)C)c(=O)n1-c1ccc(N2CCN(c3ccc(OC[C@@H]4COC(Cn5ccnc5)(c5ccc(Cl)cc5Cl)O4)cc3)CC2)cc1 (some centres not stated)	>100	>100	>100	>100	100	>100	>100	>100	100	100	100	C/I ratio [32]: 2; C/I ratio [33]: 0.5; C/I ratio [34]: 0
